Measurements: ChEMBL document CHEMBL1125014, “Synthesis and structure-activity relationships of new 9-N-alkyl derivatives of 9(S)-erythromycylamine” (1990)
Converted amounts (≈) assume the structure as drawn.

How the values were obtained:
Mus musculus [1] = assay: ED50 value was measured by sc administration against streptococcus pneumoniae infection in mice (in vivo, in experiment 3); format: functional
Rattus norvegicus [2] = species on record: Rattus norvegicus; assay: Fluid concentration in liver tissue was determined in rats at 6 h; format: functional
Outline: (§1)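 Rats dosed by gavage at 20 mg/kg; lung, liver, kidney, urine and serum sampled at 0.5, 1, 2, 4 and 6 h after dosing. Antibiotic measured by microbiological assay with Micrococcus luteus seeded in Antibiotic Medium 1. Zone sizes were read against the standard curve for the same compound. Each value is the average of three rats per time point.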

Rattus norvegicus [3] = species on record: Rattus norvegicus; assay: Fluid concentration in serum tissue was determined in rats at 0.5 h; format: functional; outline: as §1
Mus musculus [4] = assay: Plasma concentration in mice was determined by subcutaneous administration, 20 mg/kg at 20 min; format: functional, organism-based; parameters: dose 20 mg/kg
Outline: (§2)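 Mice given 20 mg/kg orally or subcutaneously; peripheral plasma sampled at 5, 20 and 40 min and at 1, 2 and 4 h after dosing. Microbiological assay used Micrococcus luteus seeded in Antibiotic Medium 1, with zone sizes converted by the compound's own standard curve. Each value is the average of five mice per time point.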

Rattus norvegicus [5] = species on record: Rattus norvegicus; assay: Fluid concentration in lung tissue was determined in rats at 4 h; format: functional; outline: as §1
Rattus norvegicus [6] = assay: Plasma concentration in rats was determined by subcutaneous administration, 20 mg/kg at 8 h; format: functional, organism-based; parameters: dose 20 mg/kg
Outline: (§3)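 Peripheral plasma antibiotic levels in rats given 20 mg/kg orally or subcutaneously. Plasma was sampled at timed points after dosing. Levels were measured by microbiological agar assay with Micrococcus luteus seeded in Antibiotic Media 1, reading zone sizes, and were calculated from a standard curve for the appropriate compound. Each value is the average of three rats per time point, in μg/mL.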

Streptococcus pyogenes [7] = assay: MIC value measured against streptococcus pyogenes C203; format: functional
Mus musculus [8] = assay: ED50 value was measured by po administration against staphylococcus aureus infection in mice (in vivo, in experiment 2); format: functional
Outline: (§4)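 Infected mice were dosed orally or subcutaneously at 1 and 5 h postinfection, 0.25 mL of antibiotic solution in 10% aqueous ethanol per dose. Tartaric acid was added where needed for solubility. Several dose concentrations were tested to give the ED50.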

Mus musculus [9] = assay: Plasma concentration in mice was determined by subcutaneous administration, 20 mg/kg at 5 min; format: functional, organism-based; parameters: dose 20 mg/kg; outline: as §2
Mus musculus [10] = assay: ED50 value was measured by sc administration against streptococcus pneumoniae infection in mice (in vivo, in experiment 1); format: functional; outline: as §4
Rattus norvegicus [11] = species on record: Rattus norvegicus; assay: Fluid concentration in liver tissue was determined in rats at 1 h; format: functional; outline: as §1
Mus musculus [12] = assay: ED50 value was measured by sc administration against streptococcus pyogenes infection in mice (in vivo, in experiment 1); format: functional; outline: as §4
Rattus norvegicus [13] = species on record: Rattus norvegicus; assay: Fluid concentration in lung tissue was determined in rats at 1 h; format: functional; outline: as §1
Mus musculus [14] = assay: Plasma concentration in mice was determined by subcutaneous administration, 20 mg/kg at 1 hr; format: functional, organism-based; parameters: dose 20 mg/kg; outline: as §2
Rattus norvegicus [15] = species on record: Rattus norvegicus
Mus musculus [16] = assay: ED50 value was measured by po administration against streptococcus pyogenes infection in mice (in vivo, in experiment 3); format: functional
Streptococcus pyogenes [17] = assay: Effective dose against mice infected with streptococcus pyogenes after peroral administration (in vivo); format: functional; details: in Mus musculus, po
Rattus norvegicus [18] = species on record: Rattus norvegicus; remark: listed apart in the source
Mus musculus [19] = assay: ED50 value was measured by sc administration against streptococcus pyogenes infection in mice (in vivo, in experiment 3); format: functional; outline: as §4
Rattus norvegicus [20] = species on record: Rattus norvegicus; assay: Fluid concentration in liver tissue was determined in rats at 0.5 h; format: functional
Outline: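 Rats were gavaged at 20 mg/kg and tissues sampled 0.5–6 h after dosing. Drug was assayed microbiologically with Micrococcus luteus seeded in Antibiotic Media 1. Zone sizes were read against each compound's own standard curve. Values are the mean of three rats per time point, in μg/g.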

Rattus norvegicus [21] = species on record: Rattus norvegicus; assay: Fluid concentration in lung tissue was determined in rats at 0.5 h; format: functional; outline: as §1
Rattus norvegicus [22] = assay: Plasma concentration in rats was determined by oral administration, 20 mg/kg at 40 min; format: functional, organism-based; parameters: dose 20 mg/kg; outline: as §3
Mus musculus [23] = assay: ED50 value was measured by po administration against streptococcus pneumoniae infection in mice (in vivo, in experiment 2); format: functional; outline: as §4
Mus musculus [24] = assay: Plasma concentration in mice was determined by subcutaneous administration, 20 mg/kg at 4 hr; format: functional, organism-based; parameters: dose 20 mg/kg; outline: as §2
Rattus norvegicus [25] = assay: Plasma concentration in rats was determined by subcutaneous administration, 20 mg/kg at 4 h; format: functional, organism-based; parameters: dose 20 mg/kg; outline: as §3
Mus musculus [26] = assay: ED50 value was measured by sc administration against staphylococcus aureus infection in mice (in vivo, in experiment 1); format: functional; outline: as §4
Mus musculus [27] = assay: Plasma concentration in mice was determined by subcutaneous administration, 20 mg/kg at 2 hr; format: functional, organism-based; parameters: dose 20 mg/kg; outline: as §2
Staphylococcus aureus [28] = assay: MIC value measured against staphylococcus aureus X1; format: functional
Rattus norvegicus [29] = assay: Plasma concentration in rats was determined by subcutaneous administration, 20 mg/kg at 1 h; format: functional, organism-based; parameters: dose 20 mg/kg; outline: as §3
Rattus norvegicus [30] = species on record: Rattus norvegicus; assay: Fluid concentration in lung tissue was determined in rats at 6 h; format: functional; outline: as §1
Rattus norvegicus [31] = species on record: Rattus norvegicus; assay: Fluid concentration in lung tissue was determined in rats at 2 h; format: functional; outline: as §1
Haemophilus influenzae = assay: MIC value was measured against haemophilus influenzae CL; format: functional
Rattus norvegicus [32] = species on record: Rattus norvegicus; remark: listed apart in the source
Rattus norvegicus [33] = species on record: Rattus norvegicus; remark: listed apart in the source
Mus musculus [34] = assay: ED50 value was measured by po administration against staphylococcus aureus infection in mice (in vivo, in experiment 1); format: functional; outline: as §4
Mus musculus [35] = assay: ED50 value was measured by po administration against streptococcus pneumoniae infection in mice (in vivo, in experiment 3); format: functional
Staphylococcus aureus [36] = assay: Effective dose against mice infected with Staphylococcus aureus after peroral administration (in vivo); format: functional; details: in Mus musculus, po
Mus musculus [37] = assay: Plasma concentration in mice was determined by subcutaneous administration, 20 mg/kg at 40 min; format: functional, organism-based; parameters: dose 20 mg/kg; outline: as §2
Streptococcus pneumoniae [38] = assay: Effective dose against mice infected with streptococcus pneumoniae after peroral administration (in vivo); format: functional; details: in Mus musculus, po
Streptococcus pneumoniae [39] = assay: MIC value measured against streptococcus pneumoniae Park1; format: functional
Mus musculus [40] = assay: ED50 value was measured by sc administration against staphylococcus aureus infection in mice (in vivo, in experiment 3); format: functional
Mus musculus [41] = assay: ED50 value was measured by po administration against staphylococcus aureus infection in mice (in vivo, in experiment 3); format: functional
Mus musculus [42] = assay: ED50 value was measured by po administration against streptococcus pyogenes infection in mice (in vivo, in experiment 1); format: functional; outline: as §4
Mus musculus [43] = assay: ED50 value was measured by po administration against streptococcus pneumoniae infection in mice (in vivo, in experiment 1); format: functional; outline: as §4
[44] = test system: Staphylococcus epidermidis; assay: microbe, parasite or virus in culture; format: functional

MIC (Streptococcus pyogenes [7]): 0.03 µg/mL (≈ 0.0386 µM)
MIC (Staphylococcus aureus [28]): 0.25 µg/mL (≈ 0.322 µM)
MIC (Haemophilus influenzae): 0.5 µg/mL (≈ 0.643 µM)
MIC (Streptococcus pneumoniae [39]): 0.015 µg/mL (≈ 0.0193 µM)
MIC [44]: 0.12 µg/mL (≈ 0.154 µM)
Structure (SMILES): CCCN[C@@H]1[C@H](C)[C@@H](O)[C@](C)(O)[C@@H](CC)OC(=O)[C@H](C)[C@@H](OC2CC(C)(OC)C(O)C(C)O2)[C@H](C)[C@@H](OC2OC(C)CC(N(C)C)C2O)[C@](C)(O)C[C@H]1C (stereo not given in full)
ED50 (Mus musculus [1]): 1.8 mg/kg
Activity (Rattus norvegicus [2]): 1.19 µg/mL
Activity (Rattus norvegicus [3]): 0.15 µg/mL
Plasma concentration (Mus musculus [4]): 0.75 µg/mL
Activity (Rattus norvegicus [5]): 5.46 µg/mL
Plasma concentration (Rattus norvegicus [6]): 0.24 µg/mL
ED50 (Mus musculus [8]): 25 mg/kg
Plasma concentration (Mus musculus [9]): 1.58 µg/mL
ED50 (Mus musculus [10]): 1.6 mg/kg
Activity (Rattus norvegicus [11]): 0.17 µg/mL
ED50 (Mus musculus [12]): 1.7 mg/kg
Activity (Rattus norvegicus [13]): 2.25 µg/mL
Plasma concentration (Mus musculus [14]): 0.39 µg/mL
Plasma concentration (Rattus norvegicus [15]): 0.04 µg/mL
ED50 (Mus musculus [16]): 6 mg/kg
ED50 (Streptococcus pyogenes [17]): 3 mg/kg
Plasma concentration (Rattus norvegicus [18]): 0.28 µg/mL
ED50 (Mus musculus [19]): 1.7 mg/kg
Activity (Rattus norvegicus [20]): 0.08 µg/mL
Activity (Rattus norvegicus [21]): 0.31 µg/mL
Plasma concentration (Rattus norvegicus [22]): 0.01 µg/mL
ED50 (Mus musculus [23]): 13 mg/kg
Plasma concentration (Mus musculus [24]): 0.06 µg/mL
Plasma concentration (Rattus norvegicus [25]): 0.23 µg/mL
ED50 (Mus musculus [26]): 4.7 mg/kg
Plasma concentration (Mus musculus [27]): 0.11 µg/mL
Plasma concentration (Rattus norvegicus [29]): 0.14 µg/mL
Activity (Rattus norvegicus [30]): 5.08 µg/mL
Activity (Rattus norvegicus [31]): 4.9 µg/mL
Plasma concentration (Rattus norvegicus [32]): 0.06 µg/mL
Plasma concentration (Rattus norvegicus [33]): 0.08 µg/mL
ED50 (Mus musculus [34]): 19 mg/kg
ED50 (Mus musculus [35]): 6 mg/kg
ED50 (Staphylococcus aureus [36]): 12 mg/kg
Plasma concentration (Mus musculus [37]): 0.47 µg/mL
ED50 (Streptococcus pneumoniae [38]): 7 mg/kg
ED50 (Mus musculus [40]): 6.1 mg/kg
ED50 (Mus musculus [41]): 13 mg/kg
ED50 (Mus musculus [42]): 9 mg/kg
ED50 (Mus musculus [43]): 14 mg/kg
